Results reported in ChEMBL document CHEMBL1833805, “Histone deacetylase inhibitors from Burkholderia thailandensis” (2011).
Activity calls are given as the source filed them. No cut-off for these calls is given here.

Tests used:
OVCAR-5 = test: Antitumor activity against human OVCAR5 cells implanted subcutaneously in mouse assessed as inhibition of tumor cell growth at 1.6 to 2.4 mg/kg, ip administered on day 1 to 4 measured on day 5 by hollow fiber assay; type: functional
Method in brief: (§1)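 Human tumour cell lines from a standard 12-line panel encapsulated in polyvinylidene fluoride hollow fibres (500,000 Da exclusion), implanted intraperitoneally or subcutaneously in mice; drug given IP at 2.4 and 1.6 mg/kg/dose on days 1–4; fibres retrieved and viable cell mass determined day 5; T/C versus vehicle-only injected controls.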

UACC-257 [1] = test: Ratio of FK228 TGI to compound TGI for human UACC257 cells; type: functional
U-251 [2] = test: Cytotoxicity against human U251 cells after 6 days by MTT assay; type: functional; conditions: U-251, 144 h
COLO 205 [3] = test: Ratio of FK228 TGI to compound TGI for human COLO205 cells; type: functional
UACC-62 = test: Antitumor activity against human UACC62 cells implanted subcutaneously in mouse assessed as inhibition of tumor cell growth at 1.6 to 2.4 mg/kg, ip administered on day 1 to 4 measured on day 5 by hollow fiber assay; type: functional; method in brief: as §1
UACC-257 [4] = test: Cytotoxicity against human UACC257 cells after 6 days by MTT assay; type: functional; conditions: UACC-257, 144 h
U-251 [5] = test: Ratio of FK228 TGI to compound TGI for human U251 cells; type: functional
[6] = molecular target: Histone deacetylase 4 (Homo sapiens) (UniProt P56524); test: Inhibition of human HDAC4 assessed as deacetylated substrate level using RHKAcKAc as substrate by fluorometric analysis
Sequence of Histone deacetylase 4 (Homo sapiens) (P56524 whole entry): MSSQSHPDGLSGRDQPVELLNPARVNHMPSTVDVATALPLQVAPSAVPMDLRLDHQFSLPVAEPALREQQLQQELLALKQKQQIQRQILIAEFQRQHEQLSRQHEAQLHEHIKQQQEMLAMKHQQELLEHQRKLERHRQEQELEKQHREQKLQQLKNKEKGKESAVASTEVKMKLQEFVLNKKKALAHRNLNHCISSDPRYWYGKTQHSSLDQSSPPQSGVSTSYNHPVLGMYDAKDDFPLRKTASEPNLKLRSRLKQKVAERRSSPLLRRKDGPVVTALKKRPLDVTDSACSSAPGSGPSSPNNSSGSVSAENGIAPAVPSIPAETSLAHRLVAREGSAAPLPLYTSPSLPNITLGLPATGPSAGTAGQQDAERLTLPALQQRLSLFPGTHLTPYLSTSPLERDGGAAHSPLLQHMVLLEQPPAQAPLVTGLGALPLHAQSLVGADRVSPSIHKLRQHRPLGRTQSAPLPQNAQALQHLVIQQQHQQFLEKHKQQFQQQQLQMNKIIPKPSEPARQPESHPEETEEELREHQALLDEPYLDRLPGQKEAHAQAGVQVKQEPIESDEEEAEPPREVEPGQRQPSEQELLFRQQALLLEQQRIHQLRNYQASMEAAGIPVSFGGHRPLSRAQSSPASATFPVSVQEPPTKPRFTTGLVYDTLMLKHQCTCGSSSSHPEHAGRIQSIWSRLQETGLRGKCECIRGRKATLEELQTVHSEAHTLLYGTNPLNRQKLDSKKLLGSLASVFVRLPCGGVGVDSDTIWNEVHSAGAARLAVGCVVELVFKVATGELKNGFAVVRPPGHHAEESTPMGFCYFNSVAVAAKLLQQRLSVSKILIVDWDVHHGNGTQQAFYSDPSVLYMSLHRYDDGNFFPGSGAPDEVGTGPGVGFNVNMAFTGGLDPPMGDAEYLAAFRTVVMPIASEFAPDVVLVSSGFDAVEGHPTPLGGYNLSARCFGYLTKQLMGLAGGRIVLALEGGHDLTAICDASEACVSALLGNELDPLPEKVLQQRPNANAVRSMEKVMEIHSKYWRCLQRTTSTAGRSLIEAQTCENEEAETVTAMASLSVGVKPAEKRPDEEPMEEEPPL
Method in brief: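 Recombinant human HDAC4 with fluorogenic p53 379–382 peptide RHKAcKAc as substrate. Compound tested at 10 doses in duplicate, 3-fold serial dilution from 20 µM. Two steps: incubation with substrate, then digestion with a developing mixture. Fluorescence read at 360 nm excitation / 460 nm emission, proportional to deacetylated substrate.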

NCI-H522 = test: Antitumor activity against human NCI-H522 cells implanted subcutaneously in mouse assessed as inhibition of tumor cell growth at 1.6 to 2.4 mg/kg, ip administered on day 1 to 4 measured on day 5 by hollow fiber assay; type: functional; method in brief: as §1
RXF 393 [7] = test: Cytotoxicity against human RXF393 cells after 6 days by MTT assay; type: functional; conditions: RXF 393, 144 h
SF-295 [8] = test: Ratio of FK228 TGI to compound TGI for human SF295 cells; type: functional
A498 [9] = test: Ratio of FK228 TGI to compound TGI for human A498 cells; type: functional
RXF 393 [10] = test: Ratio of FK228 TGI to compound TGI for human RXF393 cells; type: functional
SN12C [11] = test: Ratio of FK228 TGI to compound TGI for human SN12C cells; type: functional
ACHN [12] = test: Cytotoxicity against human ACHN cells after 6 days by MTT assay; type: functional; conditions: 144 h
SF-295 [13] = test: Cytotoxicity against human SF295 cells after 6 days by MTT assay; type: functional; conditions: SF-295, 144 h
CAKI-1 [14] = test: Ratio of FK228 TGI to compound TGI for human Caki1 cells; type: functional
ACHN [15] = test: Ratio of FK228 TGI to compound TGI for human ACHN cells; type: functional
U-251 [16] = test: Antitumor activity against human U251 cells implanted subcutaneously in mouse assessed as inhibition of tumor cell growth at 1.6 to 2.4 mg/kg, ip administered on day 1 to 4 measured on day 5 by hollow fiber assay; type: functional; method in brief: as §1
SF-295 [17] = test: Antitumor activity against human SF295 cells implanted subcutaneously in mouse assessed as inhibition of tumor cell growth at 1.6 to 2.4 mg/kg, ip administered on day 1 to 4 measured on day 5 by hollow fiber assay; type: functional; method in brief: as §1
COLO 205 [18] = test: Cytotoxicity against human COLO205 cells after 6 days by MTT assay; type: functional; conditions: COLO 205, 144 h
[19] = molecular target: Histone deacetylase 1 (Homo sapiens) (UniProt Q13547); test: Inhibition of human HDAC1 assessed as deacetylated substrate level using RHKKAc as substrate by fluorometric analysis
Sequence of Histone deacetylase 1 (Homo sapiens) (Q13547 whole entry): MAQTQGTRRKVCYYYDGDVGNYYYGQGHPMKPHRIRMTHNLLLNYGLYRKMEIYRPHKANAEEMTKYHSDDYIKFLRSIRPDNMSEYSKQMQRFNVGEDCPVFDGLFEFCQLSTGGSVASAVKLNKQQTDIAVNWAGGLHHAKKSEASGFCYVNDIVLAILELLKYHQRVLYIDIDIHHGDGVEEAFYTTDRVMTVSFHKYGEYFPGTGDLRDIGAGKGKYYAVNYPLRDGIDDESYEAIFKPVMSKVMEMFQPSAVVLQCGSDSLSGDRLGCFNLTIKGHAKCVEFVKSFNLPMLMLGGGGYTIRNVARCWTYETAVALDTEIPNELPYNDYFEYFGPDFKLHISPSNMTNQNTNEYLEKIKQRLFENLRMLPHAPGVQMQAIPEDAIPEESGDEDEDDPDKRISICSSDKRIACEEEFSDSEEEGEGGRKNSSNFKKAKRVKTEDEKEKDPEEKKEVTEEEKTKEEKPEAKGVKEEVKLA
Method in brief: (§2)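 Recombinant human HDAC1 or HDAC8 with fluorogenic p53 379–382 peptide RHKKAc as substrate. Compound tested at 10 doses in duplicate, 3-fold serial dilution from 20 µM. Substrate incubated with compound, then the mixture was digested with a developing mixture. Fluorescence read at 360 nm excitation / 460 nm emission, proportional to deacetylated substrate.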

RXF 393 [20] = test: Ratio of FK228 LC50 to compound LC50 for human RXF393 cells; type: functional
CAKI-1 [21] = test: Cytotoxicity against human Caki1 cells after 6 days by MTT assay; type: functional; conditions: CAKI-1, 144 h
LOX IMVI = test: Antitumor activity against human LOXIMVI cells implanted subcutaneously in mouse assessed as inhibition of tumor cell growth at 1.6 to 2.4 mg/kg, ip administered on day 1 to 4 measured on day 5 by hollow fiber assay; type: functional; method in brief: as §1
NCI-H322M [22] = test: Ratio of FK228 TGI to compound TGI for human NCI-H322M cells; type: functional
MDA-MB-468 [23] = test: Cytotoxicity against human MDA-MB-468 cells after 6 days by MTT assay; type: functional; conditions: MDA-MB-468, 144 h
[24] = molecular target: Histone deacetylase 8 (Homo sapiens) (UniProt Q9BY41); test: Inhibition of human HDAC8 assessed as deacetylated substrate level using RHKKAc as substrate by fluorometric analysis; method in brief: as §2
Sequence of Histone deacetylase 8 (Homo sapiens) (Q9BY41 whole entry): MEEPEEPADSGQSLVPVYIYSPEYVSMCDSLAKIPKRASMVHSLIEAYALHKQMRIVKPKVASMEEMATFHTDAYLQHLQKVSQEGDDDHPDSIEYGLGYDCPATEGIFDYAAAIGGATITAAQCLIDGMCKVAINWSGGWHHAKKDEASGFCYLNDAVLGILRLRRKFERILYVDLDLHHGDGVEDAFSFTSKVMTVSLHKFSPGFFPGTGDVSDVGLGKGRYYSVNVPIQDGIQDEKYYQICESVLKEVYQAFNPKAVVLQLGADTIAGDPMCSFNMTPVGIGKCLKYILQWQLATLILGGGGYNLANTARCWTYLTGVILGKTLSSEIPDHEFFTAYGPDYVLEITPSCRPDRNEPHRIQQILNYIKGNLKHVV

NCI-H322M [25] = test: Cytotoxicity against human NCI-H322M cells after 6 days by MTT assay; type: functional; conditions: 144 h
MDA-MB-231 [26] = test: Ratio of FK228 TGI to compound TGI for human MDA-MB-231 cells; type: functional
MDA-MB-231 [27] = test: Cytotoxicity against human MDA-MB-231 cells after 6 days by MTT assay; type: functional; conditions: MDA-MB-231, 144 h
MDA-MB-435 = test: Antitumor activity against human MDA-MB-435 cells implanted subcutaneously in mouse assessed as inhibition of tumor cell growth at 1.6 to 2.4 mg/kg, ip administered on day 1 to 4 measured on day 5 by hollow fiber assay; type: functional; method in brief: as §1
U-251 [28] = test: Ratio of FK228 LC50 to compound LC50 for human U251 cells; type: functional
MDA-MB-231 [29] = test: Antitumor activity against human MDA-MB-231 cells implanted subcutaneously in mouse assessed as inhibition of tumor cell growth at 1.6 to 2.4 mg/kg, ip administered on day 1 to 4 measured on day 5 by hollow fiber assay; type: functional; method in brief: as §1
COLO 205 [30] = test: Antitumor activity against human COLO205 cells implanted subcutaneously in mouse assessed as inhibition of tumor cell growth at 1.6 to 2.4 mg/kg, ip administered on day 1 to 4 measured on day 5 by hollow fiber assay; type: functional; method in brief: as §1
MDA-MB-468 [31] = test: Ratio of FK228 TGI to compound TGI for human MDA-MB-468 cells; type: functional
NCI = test: Cytotoxicity against human NCI60 cells after 6 days by MTT assay; type: functional; conditions: 144 h
UO-31 [32] = test: Ratio of FK228 TGI to compound TGI for human UO31 cells; type: functional
NCI-H23 = test: Antitumor activity against human NCI-H23 cells implanted subcutaneously in mouse assessed as inhibition of tumor cell growth at 1.6 to 2.4 mg/kg, ip administered on day 1 to 4 measured on day 5 by hollow fiber assay; type: functional; method in brief: as §1
SW-620 = test: Antitumor activity against human SW620 cells implanted subcutaneously in mouse assessed as inhibition of tumor cell growth at 1.6 to 2.4 mg/kg, ip administered on day 1 to 4 measured on day 5 by hollow fiber assay; type: functional; method in brief: as §1
A498 [33] = test: Cytotoxicity against human A498 cells after 6 days by MTT assay; type: functional; conditions: A498, 144 h
COLO 205 [34] = test: Ratio of FK228 LC50 to compound LC50 for human COLO205 cells; type: functional
SN12C [35] = test: Cytotoxicity against human SN12C cells after 6 days by MTT assay; type: functional; conditions: 144 h
[36] = Antitumor activity against human […] cells implanted subcutaneously in mouse assessed as inhibition of tumor cell growth at 1.6 to 2.4 mg/kg, ip administered on day 1 to 4 measured on day 5 by hollow fiber assay; type: functional; method in brief: as §1
UO-31 [37] = test: Cytotoxicity against human UO31 cells after 6 days by MTT assay; type: functional; conditions: UO-31, 144 h
A498 [38] = test: Ratio of FK228 LC50 to compound LC50 for human A498 cells; type: functional
[39] = read-out: LC50 (the source's name)

With CC[C@H](C)[C@H]1NC(=O)[C@H]2CSSCC/C=C/[C@H](CC(=O)N[C@H](CC[S+](C)[O-])C(=O)N2)OC(=O)C[C@@H]1O (stereo partly specified) [SPIRUCHOSTATIN C] the T/C (OVCAR-5) was >50%, the Ratio (UACC-257 [1]) was 2.9 and the TGI (U-251 [2]) was 0.012 µM. For the same compound, the CC50 (U-251 [2]; [39]) was 0.037 µM, the Ratio (COLO 205 [3]) was 3.8 and the T/C (UACC-62) was >50%. The TGI (UACC-257 [4]) was 0.033 µM, the Ratio (U-251 [5]) was 2.7 and the inhibition [6] was “Active”. For the same compound, the T/C (NCI-H522) was >50%, the TGI (RXF 393 [7]) was 0.016 µM and the CC50 (RXF 393 [7]; [39]) was 0.17 µM. It also gave a Ratio (SF-295 [8]) of 2.3, a Ratio (A498 [9]) of 2.4 and a Ratio (RXF 393 [10]) of 3.8. For the same compound, the Ratio (SN12C [11]) was 2.1, the TGI (ACHN [12]) was 0.18 µM and the TGI (SF-295 [13]) was 0.11 µM. For the same compound, the Ratio (CAKI-1 [14]) was 2.1, the Ratio (ACHN [15]) was 4 and the T/C (U-251 [16]) was >50%. The T/C (SF-295 [17]) was >50%, the TGI (COLO 205 [18]) was 0.008 µM and the CC50 (COLO 205 [18]; [39]) was 0.015 µM. The inhibition [19] was “Active”, the Ratio (RXF 393 [20]) was 1.8 and the TGI (CAKI-1 [21]) was 0.88 µM. For the same compound, the T/C (LOX IMVI) was >50%, the Ratio (NCI-H322M [22]) was 2.3 and the TGI (MDA-MB-468 [23]) was 0.023 µM. The inhibition [24] was “Active”, the TGI (NCI-H322M [25]) was 0.1 µM and the Ratio (MDA-MB-231 [26]) was 2.4. The TGI (MDA-MB-231 [27]) was 0.15 µM, the T/C (MDA-MB-435) was >50% and the Ratio (U-251 [28]) was 3.6. For the same compound, the T/C (MDA-MB-231 [29]) was >50%, the T/C (COLO 205 [30]) was >50% and the Ratio (MDA-MB-468 [31]) was 3.9. For the same compound, the TGI (NCI) was 0.83 µM, the CC50 (NCI; [39]) was 7.7 µM and the Ratio (UO-31 [32]) was 4.9. The T/C (NCI-H23) was >50%, the T/C (SW-620) was >50% and the TGI (A498 [33]) was 0.012 µM. It also gave a CC50 (A498 [33]; [39]) of 0.055 µM, a Ratio (COLO 205 [34]) of 6 and a TGI (SN12C [35]) of 0.16 µM. For the same compound, the T/C [36] was >50%, the TGI (UO-31 [37]) was 0.32 µM and the Ratio (A498 [38]) was 3.6.
